The test system of test [1] is Rattus norvegicus. The experiment in a line: Androgenic activity in sc dosed ORX rat model assessed as dose required to induce 50% effect on ventral prostate weight administered 4 days. Type of test: functional, Prostate gland. The procedure, abridged:
(§1)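 Young (immature) rats castrated, left untreated one week, then dosed daily for four days (test agents orally; testosterone propionate subcutaneously). Untreated ORX and sham-operated rats as controls. Levator ani (anabolic) and ventral prostate (androgenic) weights normalised to body weight; activity % = (W/BW treated − W/BW ORX)/(W/BW sham − W/BW ORX) × 100; A50 = dose giving 50% activity.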

In test [2] the test system is Rattus norvegicus. Description: Anabolic activity in ORX rat model assessed as levator ani muscle weight at 1 mg/kg, sc administered 4 days relative to sham-treated control. It is filed as functional. The note with it: route subcutaneous. The procedure, abridged:
as §1

The test system of test [3] is Rattus norvegicus. The experiment in a line: Anabolic activity in sc dosed ORX rat model assessed as dose required to induce 50% effect on levator ani muscle weight administered 4 days. Type of test: functional. The procedure, abridged: as §1
The test system of test [4] is Rattus norvegicus. The experiment in a line: Anabolic activity in sc dosed ORX rat model assessed as maximum effect on levator ani muscle weight administered 4 days relative to sham-treated control. Type of test: functional. Put shortly: as §1
Test [5] has as its system Rattus norvegicus. The experiment in a line: Androgenic activity in sc dosed ORX rat model assessed as maximum effect on ventral prostate weight administered 4 days relative to sham-treated control. It is filed as functional, Prostate gland. The procedure, abridged:
as §1

Test [6] has as its system Rattus norvegicus. Description: Androgenic activity in ORX rat model assessed as ventral prostate weight at 1 mg/kg, sc administered 4 days relative to sham-treated control. Type of test: functional, Prostate gland. The note with it: route subcutaneous. The procedure, abridged:
as §1

For test [7], the system named is Rattus norvegicus. Description: Anabolic activity in ORX rat model assessed as levator ani muscle weight at 30 mg/kg, po administered 4 days relative to sham-treated control. Type of test: functional. The procedure, abridged:
as §1

In test [8] the test system is Rattus norvegicus. Description: Androgenic activity in ORX rat model assessed as ventral prostate weight at 30 mg/kg, po administered 4 days relative to sham-treated control. It is filed as functional, Prostate gland. The procedure, abridged: as §1
For test [9], the system named is Rattus norvegicus. Description: Androgenic activity in ORX rat model assessed as ventral prostate weight at 10 mg/kg, po administered 4 days relative to sham-treated control. It is filed as functional, Prostate gland. The procedure, abridged: as §1
In test [10] the test system is Rattus norvegicus. The experiment in a line: Anabolic activity in ORX rat model assessed as levator ani muscle weight at 10 mg/kg, po administered 4 days relative to sham-treated control. Type of test: functional. The procedure, abridged: as §1

With `CCC(=O)O[C@H]1CC[C@H]2[C@@H]3CCC4=CC(=O)CC[C@]4(C)[C@H]3CC[C@]12C` [TESTOSTERONE PROPIONATE], the Activity in the test on Rattus norvegicus [1] turned out to be 0.2 mg/kg; with Rattus norvegicus [2] it was 99%; with Rattus norvegicus [3], 0.3 mg/kg; with Rattus norvegicus [4], 130%; in the test with Rattus norvegicus [5], 130%; with Rattus norvegicus [6], 73%.
With `CN1C(=O)N(c2ccc(C#N)c(C(F)(F)F)c2)C(=O)C1(C)c1ccc(O)cc1` (racemic), the Activity in the test on Rattus norvegicus [7] is reported as 84%; in the test on Rattus norvegicus [8], 14%.
In the same order, the values of `C#CCN1C(=O)N(c2ccc(C#N)c(C(F)(F)F)c2)C(=O)C1(C)c1ccc(O)cc1` (racemic) are 95% and 19%.
Taken in the same sequence, the figures for `CN1C(=O)N(c2ccc(C#N)c(C(F)(F)F)c2)C(=O)[C@]1(C)c1ccc(O)cc1` were -5% and 5%.
In the same order, the values of `COc1cc(N2C(=O)N(C)C(C)(c3ccc(O)cc3)C2=O)ccc1C#N` (racemic) are 96% and 51%.
Regarding `C=CCN1C(=O)N(c2ccc(C#N)c(C(F)(F)F)c2)C(=O)C1(C)c1ccc(O)cc1` (racemic), the results for the Activity in the test on Rattus norvegicus [7] and with Rattus norvegicus [8] were 15% and -3%, respectively.
In the same order, the values of `CN1C(=S)N(c2ccc(Cl)c(Cl)c2)C(=O)C1(C)c1ccc(O)cc1` (racemic) are 13% and 0%.
In the same order, the values of `Cc1c(N2C(=O)N(C)C(C)(c3ccc(O)cc3)C2=O)ccc(C#N)c1Cl` (racemic) are 82% and 12%.
Taken in the same sequence, the figures for `CN1C(=O)N(c2ccc(Cl)c(Cl)c2)C(=O)C1(C)c1ccc(O)cc1` (racemic) were 12% and 0%.
With `CN1C(=S)N(c2ccc(C#N)c(C(F)(F)F)c2)C(=O)C1(C)c1ccc(O)cc1` (racemic), the results for the Activity with Rattus norvegicus [7] and in the test with Rattus norvegicus [8] were 12% and 4%, respectively.
In the case of `COc1cc(N2C(=O)N(C)[C@](C)(c3ccc(O)cc3)C2=O)ccc1C#N`, the Activity with Rattus norvegicus [9] was 30%; in the test on Rattus norvegicus [10], 132%.

(Values after ChEMBL document CHEMBL2176865, “Discovery of diarylhydantoins as new selective androgen receptor modulators” (J Med Chem, 2012).)
